{"source": "ChEMBL document CHEMBL5331127", "about": "“Discovery of ARD-2051 as a Potent and Orally Efficacious Proteolysis Targeting Chimera (PROTAC) Degrader of Androgen Receptor for the Treatment of Advanced Prostate Cancer” (J Med Chem, 2023)", "key": {"[1]": {"test": "Metabolic stability in human hepatocytes assessed as half life at 1 uM measured upto 120 mins in presence of NADPH by LC-MS/MS analysis", "format": "ADME, cell-based, Hepatocyte", "conditions": "2 h"}, "[2]": {"test": "Drug concentration in CB17 SCID mouse plasma xenografted with human VCaP cells at 12.5 mg/kg, po measured after 24 hrs by LC-MS/MS analysis", "format": "ADME, organism-based", "in_short": "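SCID mice bearing one VCaP tumour each given a single oral 12.5 mg/kg dose in 100% PEG200. Plasma and tumour tissue collected at 6 and 24 h, 3 mice per time point. Values are mean ± SD.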"}, "[3]": {"test": "Downregulation of KLK3 gene expression in human VCaP cells at 1 nM incubated for 24 hrs by qRT-PCR analysis", "format": "functional", "in_short": "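VCaP cells (ATCC) grown in DMEM with Glutamax plus 10% FBS at 37 °C, 5% CO2. Cells treated 24 h; KLK3 mRNA measured by qRT-PCR, expression by comparative CT method, normalised to GAPDH (ΔCT) and then to vehicle control (ΔΔCT).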"}, "VCaP [4]": {"test_system": "VCaP", "test": "Antitumor activity against human VCaP cells xenografted in CB17 SCID mouse assessed as tumor growth inhibition at 7.5 mg/kg, po administered for 21 days", "format": "functional", "conditions": "504 h, time 21 day, read-out: TGI", "in_short": "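SCID mice bearing VCaP xenografts dosed by oral gavage once daily for 21 days at 3.75, 7.5, 12.5 or 25 mg/kg. Tumour growth inhibition calculated against vehicle-treated mice at the end of treatment; body weight monitored.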"}, "[5]": {"test": "Metabolic stability in mouse plasma assessed as half life at 1 uM measured upto 120 mins by LC-MS/MS analysis", "format": "ADME, cell-free", "conditions": "2 h", "in_short": "(§1)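 Compound at 1 μM final in pre-warmed plasma of each species, 37 °C for up to 2 h. ACN/IS quench at 0, 5, 15, 30, 60 and 120 min; LC/MS. Procaine as reference (benfluorex for rat). t1/2 = 0.693/slope of ln(fraction remaining) versus time.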"}, "VCaP [6]": {"test_system": "VCaP", "test": "Induction of androgen receptor degradation in human VCaP cells at 100 nM pretreated with ARi-12 for 2 hrs followed by compound addition and 3 hrs by Western blot analysis", "format": "functional, cell-based", "conditions": "time 5.0 hrs", "in_short": "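LNCaP or VCaP cells pretreated 2 h with DMSO, ARi-12 (10 μM), thalidomide (10 μM), MG-132 (3 μM) or MLN4924 (0.5 μM), then given degrader at 100 nM for 3 h. AR measured by Western blot with GAPDH as loading control.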"}, "[7]": {"test": "Metabolic stability in monkey plasma assessed as half life at 1 uM measured upto 120 mins by LC-MS/MS analysis", "format": "ADME, cell-free, Macaca mulatta", "conditions": "rhesus monkey, 2 h", "in_short": "as §1"}}, "note": "Active and inactive are the calls of the source. The rule behind the calls is not given here.", "data": [{"smiles": "C[C@H]1CC2(CCN(c3ccc(C(=O)N4CCN(C5CN(c6ccc7c(c6)C(=O)N(C6CCC(=O)NC6=O)C7=O)C5)CC4)cc3)CC2)CN1c1ccc(C#N)c(Cl)c1", "note": "(some centres not stated)", "values": [{"measurement": "t1/2", "setting": "[1]", "result": "> 2", "unit": "h"}, {"measurement": "concentration at 24 h", "setting": "[2]", "result": 742, "unit": "ng/mL"}, {"measurement": "Activity", "setting": "[3]", "result": 51, "unit": "%"}, {"measurement": "inhibition in vivo at 7.5 mg/kg", "setting": "VCaP [4]", "result": 71, "unit": "%"}, {"measurement": "t1/2", "setting": "[5]", "result": "> 2", "unit": "h"}, {"measurement": "Activity", "setting": "VCaP [6]", "result": "inactive"}, {"measurement": "t1/2", "setting": "[7]", "result": "> 2", "unit": "h"}]}]}
